miR-122 sensor = miR-122 Renilla sensor signal increase in Huh7, primary screen, miR-122 inhibitor project, cell-based, single point, plate reader | activation (reporter increase), % at 12.5 µM | 340,000 tested, 0.3% active | Huh7 miR-122 Renilla luciferase sensor, 48 h; neutral wells = 0, positive control = 100;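 active means mean replicate activation score at least 90 and every replicate individually at or above 90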;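 further: higher luciferase means less miR-122 activity so hits act as miR-122 inhibitors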
CAL PDZ FP-1 = CAL PDZ peptide-binding inhibitors, primary screen, biochemical, fluorescence polarization, Cer-tagged CAL PDZ, HTS | Golgi-associated PDZ and coiled-coil motif-containing protein (Homo sapiens), Q9HD26 | purified CAL PDZ, TMR-peptide fluorescence polarization, 1 h | inhibition, % at 20 µM | 330,000 tested, 0.02% active;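 active means highest replicate inhibition of at least 40%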;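 further: plate controls were DMSO neutral control wells for no effect and unlabeled competitor peptide control wells for full effect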
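System: purified tagged CAL PDZ domain construct (CerCALP). Schedule: 1 h incubation at room temperature before polarization reading. Medium: 25 mM sodium phosphate pH 7.4, 150 mM NaCl, TCEP, IgG, Thesit. Read-out: percent inhibition from loss of millipolarization. Measured by: FP readout, S and P plane fluorescence. Probe or stimulus: fluorescent TMR peptide probe.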
ARNT-TACC3 inh = disruptors of ARNT/TACC3 protein interaction, primary screen, biochemical, AlphaScreen, single concentration; AlphaScreen His-ARNT PAS-B/GST-TACC3 binding, luminescence; TACC3 fragment carries E629A point mutation; inhibition, % at 9.99 µM; 390,000 tested, 0.66% active;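 active means mean inhibition of replicates at least 50% and at least half of replicates each reaching 50%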;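 further: 0% = complete ARNT plus TACC3 wells and 100% = ARNT alone without TACC3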
SR-BI HDL uptake = inhibitors of SR-BI mediated HDL lipid uptake, primary screen, ldlA[mSR-BI] cells, fluorescence, single point; ldlA[mSR-BI] CHO cells, DiI-HDL uptake fluorescence, 3 h; inhibition, % at 12.5 µM; 320,000 tested, 0.96% active; AID 488896, 2010;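 active means mean replicate inhibition of at least 70% and a set share of replicates each scoring 70 or more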;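 further: 0% = median of neutral control wells and 100% = median of positive control wells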
Target sequence (Q61009 whole entry, looked up): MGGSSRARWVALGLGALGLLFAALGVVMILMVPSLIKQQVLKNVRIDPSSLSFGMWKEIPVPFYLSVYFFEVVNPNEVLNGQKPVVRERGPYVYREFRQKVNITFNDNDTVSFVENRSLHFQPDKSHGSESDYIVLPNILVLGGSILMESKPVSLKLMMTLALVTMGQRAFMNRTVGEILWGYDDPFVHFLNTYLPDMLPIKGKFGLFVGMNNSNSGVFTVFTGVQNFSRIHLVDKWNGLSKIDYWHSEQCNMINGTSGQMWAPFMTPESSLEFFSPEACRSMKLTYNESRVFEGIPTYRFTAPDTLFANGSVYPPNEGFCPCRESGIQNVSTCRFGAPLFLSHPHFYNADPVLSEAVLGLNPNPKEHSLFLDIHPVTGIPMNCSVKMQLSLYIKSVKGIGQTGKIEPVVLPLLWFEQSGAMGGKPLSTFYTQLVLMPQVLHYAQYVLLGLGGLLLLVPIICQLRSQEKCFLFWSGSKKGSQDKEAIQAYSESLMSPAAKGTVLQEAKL
SR-BI uptake up = activators of SR-BI mediated DiI-HDL uptake, primary screen, ldlA[mSR-BI] CHO cells, DiI fluorescence; activation, % at 12.5 µM; 3 h; 100 = double the neutral-control signal; 320,000 tested, 0.096% active;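 active means mean replicate activation of at least 60% and every replicate at or above 60%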;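 further: 0% = median plate neutral-control signal and 100% = twice that signal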
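Assay system: CHO ldlA[mSR-BI] cells, LDL receptor-null, SR-BI overexpressing; medium: Ham's F12 with 0.5% BSA, HEPES 25 mM, pH 7.4; also added: DiI-HDL 10 µg/mL; timing: 3 h uptake period with compound, 37 °C; signal: DiI fluorescence, bottom read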
CAL PDZ FP-2 = untagged CAL PDZ binding inhibitors, primary screen, biochemical, fluorescence polarization, HTS; Golgi-associated PDZ and coiled-coil motif-containing protein (Homo sapiens), Q9HD26; purified CAL PDZ, TMR-peptide fluorescence polarization, 1 h; inhibition, % at 24.9 µM; 300,000 tested, 0.92% active;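 active means mean inhibition of at least 30% with at least half of replicates also reaching 30%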;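 further: 0% = DMSO neutral control and 100% = excess unlabeled competitor peptide PRC23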
* hit, by the source's call; · = not tested or not shown; [ ] = another dose, or the depositor's remark. Rows were chosen to be rich in hits. Some 2.1% of all compounds tested hit in one or more screens of this group.

SMILES	miR-122 sensor	CAL PDZ FP-1	ARNT-TACC3 inh	SR-BI HDL uptake	SR-BI uptake up	CAL PDZ FP-2
CCOc1ccc(Nc2ncnc(N)n2)cc1	·	-1	2	-9	9	-3
CC(C)(C)OC(=O)NCCC(=O)N/N=C/c1cccc2cccnc12	-5	2	69*	3	-3	-4
O=C(O)c1nnsc1-c1csnn1	·	0	-4	-12	12	-2
O=C(C[C@H]1CC[C@H]2[C@@H](COC[C@H](O)CN2C(=O)Nc2ccc(Cl)c(Cl)c2)O1)NCc1ccc(F)cc1	-13[16.7 µM]	·	5	·	·	·
CCOC(=O)N1CCC(=NNC(=O)c2cc3ccccc3cc2O)CC1	-7	-4	12	1	-1	·
Cc1cc(Br)ccc1OCC(=O)NNC(=O)c1ccc(NC(=O)C2CC2)cc1	-4	0	-6	47	-47	0
C/C(=N\N1C(=O)c2ccccc2NC1c1ccccc1)c1ccccc1O (stereo not drawn)	2	-1	-1	85*	-85	4
Cc1cc(/C=N/NC(N)=S)c(O)c(/C=N/NC(N)=S)c1	0	0	66*	·	·	-1
Nc1c(C(=O)Nc2ccccc2)sc2nc3c(c(-c4ccco4)c12)CCC3	-5	1	·	80*	-80	-4
CO[C@H]1CN(C)C(=O)c2ccc(NC(=O)c3ccc(F)cc3)cc2OC[C@H](C)N(C(=O)CN(C)C)C[C@H]1C	5[16.7 µM]	·	·	·	·	·
Cc1ccc(-c2c(C)cc3oc(=O)cc(-c4ccccc4)c3c2C)cc1	-9	-1	7	78*	-78	-5
O=C(CCn1c(=O)c2cccn2c2ccccc21)Nc1ccc(F)cc1	0	-3	-1	75*	-75	-6
Cc1ccc(-c2ccc3c(c2)O[C@@H](CN(C)C)[C@@H](C)CN([C@@H](C)CO)S3(=O)=O)cc1	-12[16.7 µM]	·	-1	·	·	·
CCOc1cc(C(C(=O)NCC2CCCO2)N(C(=O)Cn2nnc3ccccc32)c2ccccc2C(C)=O)ccc1O (stereo not drawn)	26	-2	-2	·	·	·
CC(=O)N(/N=C1\Sc2ccccc2C1=O)c1ccc(C)cc1C	7	0	1	20	-20	-3
CC(C)Cn1c(N)c(C(=O)COC(=O)c2cc(F)cc(F)c2)c(=O)n(C)c1=O	·	-3	-17	52	-52	36*
Cc1cccnc1NC(=O)CSc1nnc(CNC(=O)c2cccc([N+](=O)[O-])c2)n1C	·	-2	-4	16	-16	42*
COc1ccc(-c2csc(NC(=O)CN3C(=O)C4CCCCC4C3=O)n2)cc1OC (stereo not drawn)	-2	-2	3	58	-58	1
CCn1c(SCC(=O)NCc2ccco2)nc2cccnc21	0	·	1	-13	13	-1
CCOc1ccc(N=Cc2c(C)[nH]n(-c3nc4ccccc4[nH]3)c2=O)cc1	·	-2	72*	6	-6	0
COC(=O)c1cc(OC)c(OC)cc1NC(=O)c1cccc(C)c1	-1	-3	2	81*	-81	-2
Cc1nc(CN(C)C(=O)C2CCC(=O)N(CCc3cccc(F)c3)C2)cs1 (stereo not drawn)	-1	1	-1	16	-16	57*
Cc1c(C(=O)C(=O)NCc2ccco2)c2ccccc2n1C	·	2	6	-7	7	56*
Cc1cc(C(=O)Nc2cccc3c2O[C@H](CN(C)Cc2ccc(C(F)(F)F)cc2)[C@@H](C)CN([C@H](C)CO)C3=O)n(C)n1	276*[16.7 µM]	·	26	·	·	·
CS(=O)(=O)Nc1ccc2c(c1)[C@@H]1C[C@@H](CC(=O)NCc3ccc(Cl)cc3)O[C@H](CO)[C@@H]1O2	-6[16.7 µM]	·	-5	·	·	·
SMILES	miR-122 sensor	CAL PDZ FP-1	ARNT-TACC3 inh	SR-BI HDL uptake	SR-BI uptake up	CAL PDZ FP-2
O=C(Nc1ccccc1N1CCOCC1)c1cccnc1	3	10	-2	3	-3	85*
CNC[C@H]1Oc2ccc(NC(=O)NC(C)C)cc2CC(=O)N([C@H](C)CO)C[C@H]1C	-5[16.7 µM]	·	-9	·	·	·
Cc1ccc(S(=O)(=O)Nc2ccc3c(c2)C(=O)N([C@H](C)CO)C[C@H](C)[C@H](CN(C)C(=O)NC2CCCCC2)O3)cc1	-13[16.7 µM]	·	8	·	·	·
Cc1ccc2[nH]c(C(=O)N/N=C/c3ccccc3O)c(C)c2c1	·	0	-1	132*	-132	-4
O=C(NCc1ccccc1)N1CCN(c2ccccc2)CC1	3	0	-4	11	-11	-8
COc1cccc(C(=O)N=c2sc3c(C)ccc(OC)c3n2C)c1	·	-1	-2	81*	-81	1
CC(C)CNC(=O)c1cccc(NC(=O)c2ccccc2-c2ccccc2C(=O)O)c1	0	·	-2	-4	4	89*
O=C(O)c1ccccc1N/N=C/C1=C(N2CCOCC2)C(=C\c2ccccc2)/CC1	-5	-1	-1	24	-24	-4
C[C@H](CO)N1C[C@H](C)[C@@H](CN(C)Cc2ccc(-c3ccccc3)cc2)Oc2ccc(NC(=O)Nc3ccccc3)cc2C1=O	-6[16.7 µM]	·	1	·	·	·
C/C=C/c1ccc2c(c1)O[C@H](CN(C)CC1CC1)[C@H](C)CN([C@@H](C)CO)S2(=O)=O	-4[16.7 µM]	·	·	·	·	·
C[C@H](CO)N1C[C@H](C)[C@@H](CN(C)S(=O)(=O)c2ccc(Cl)cc2)Oc2ccc(NC(=O)Nc3ccc(C(F)(F)F)cc3)cc2CC1=O	-3[16.7 µM]	·	·	·	·	·
C[C@H](CO)N1C[C@H](C)[C@@H](CN(C)S(=O)(=O)c2ccc(Cl)cc2)Oc2ccc(NC(=O)Cc3cn(C)c4ccccc34)cc2C1=O	-7[16.7 µM]	·	6	·	·	·
CCC(CC)NC(=O)CON=C1c2ccccc2-c2ccccc21	-7	-2	2	72*	-72	-4
CC(=O)Nc1ccc(S(=O)(=O)NCCc2c[nH]c3ccc(C)cc23)cc1	15	-2	4	-12	12	31*
O=C(Nc1ccccc1)c1ccc(Nc2c([N+](=O)[O-])cc([N+](=O)[O-])c3ccccc23)cc1	·	0	1	88*	-88	-7
COc1cc(OC)c(NC(=O)CCCNC(=O)Cn2cnc3sc(C)c(C)c3c2=O)cc1Cl	-1	-5	4	81*	-81	-5
COc1ccc(N2CC(O)=C(c3nc4ccccc4s3)C2=N)c(OC)c1	102*	-1	0	52	-52	-5

Compound activity: PubChem BioAssay, Broad Institute
